# According to publication PMC7572827 (Clinical cancer research : an official journal of the …, 2020):
# Several values for one entry are separate records, joined by “and”; a condition that tells them apart may be missing. Identical values can stand only once. Entries after “also recorded” stand apart in the source; their conditions may differ. Like-named read-outs stand apart in the source and are kept apart here.
# Tests used:
# MYC and AR-signaling = assay: RNA-seq gene set enrichment analysis of paired metastatic tumor biopsies; type: in vivo, human; conditions: four patients, with enzalutamide, median eight weeks of treatment
# [1] = tested on: BET inhibitor target genes MYC, IL-8, CCR1, GPR183, IL1RN; assay: Whole blood RNA expression of BET inhibitor target genes; type: in vivo, human
# Method in brief: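 mCRPC patients received the oral test compound once daily plus enzalutamide 160 mg daily. Whole blood RNA was sampled pre-dose and 2, 4, 6 and 24 h after the cycle 1 day 1 dose. Panel: MYC, IL-8, CCR1, GPR183, HEXIM1, IL1RN. Expression change was correlated with parent plus active metabolite exposure: AUC0–2 for MYC and GPR183, AUC0–4 for CCR1, IL1RN and IL-8. Exposure was measured by plasma LC/MS/MS.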
# [2] = tested on: metastatic castration-resistant prostate cancer (mCRPC); type: in vivo, human
# [3] = Phase 1b/2a safety: treatment-related adverse events; type: in vivo, human
# Method in brief: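 Open-label, multicenter phase 1b/2 trial in progressive mCRPC patients resistant to abiraterone and/or enzalutamide. Test compound was given orally once daily, starting at 36 mg, with 3+3 escalation up to 144 mg daily. Expansion cohorts received 48 or 96 mg daily. All patients took enzalutamide 160 mg daily, with a 14-day enzalutamide lead-in if not already on it. Cycles were 28 days. Adverse events were graded by CTC v4.0, with assessments weekly in cycles 1–2, every 2 weeks in cycle 3, then every 4 weeks.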
# mCRPC = conditions: SWITCH phase 2 crossover study; cited from earlier work
# [4] = Plasma pharmacokinetics by LC/MS/MS; conditions: steady-state, by ZEN-3694 dose level
smiles,measurement,setting,value
CNc1nc2ncc(-c3c(C)noc3C)cc2n1Cc1ccccc1 [ZEN-3694],"Gene set enrichment, on-treatment versus baseline tumor biopsies",MYC and AR-signaling,down-regulation of expression of MYC and AR-signaling
same,Mean difference in whole blood RNA expression of BETi targets,"[1]; 4 hours post-ZEN-3694 dose, p ≤ 0.0001",up to 4 fold
same,"Decrease in whole blood mRNA levels of BET inhibitor target genes MYC, IL-8, CCR1, GPR183, IL1RN","[1]; dose-dependent, post-C1D1 dose",2–4 fold
same,Dose level at which decrease in BET inhibitor target gene expression plateaus,[1]; in vivo,≥ 96 mg
same,Duration of decrease in whole blood mRNA levels of BET inhibitor target genes,[1]; in vivo,at least 8 hours
same,Patients remaining on treatment without progression at data cut-off,[2]; 7 patients,9%
same,Patients on treatment greater than 24 months without progression,[2]; four patients,5%
same,Median time to progression (TTP),[2]; higher canonical AR transcriptional activity in baseline biopsy,19 weeks
same,Composite median radiographic or clinical progression-free survival,[2]; overall cohort,5.5 months
same,Median radiographic progression-free survival (rPFS),"[2]; overall cohort, with enzalutamide",9.0 months and 9 months
same,Median rPFS,[2]; patients that had progressed on abiraterone,7.8 months
same,Median rPFS,"[2]; primary resistance to prior first-line AR targeted therapy, progression within 6 months, N = 12",10.6 months
same,Composite median PFS,"[2]; primary resistance, progression within 16 weeks, N = 5",10.6 months
same,Composite median radiographic or clinical progression-free survival,[2]; prior progression on abiraterone,5.5 months
same,Median rPFS,[2]; radiographic progression at study entry,7.8 months
same,Median rPFS,"[2]; serum PSA consistently rose beyond 12 weeks, N = 21",7.2 months
same,Median rPFS,[2]; tumors with high AR activity,4.3 months
same,Median rPFS,[2]; tumors with low AR score,10.4 months
same,Median TTP,"[2]; without aggressive variant clinical features, p = 0.24",5.5 months
same,"Treatment-related AE all grades, patients: Fatigue",[3]; 36mg QD n=4,1
same,"Treatment-related AE all grades, patients: Visual symptoms",[3]; 36mg QD n=4,3
same,"Treatment-related AE all grades, patients: Weight loss & Abnormal WL",[3]; 36mg QD n=4,1
same,"Treatment-related AE all grades, patients: Constipation",[3]; 48 mg QD n=21,1
same,"Treatment-related AE all grades, patients: Decreased Appetite",[3]; 48 mg QD n=21,2
same,"Treatment-related AE all grades, patients: Dysgeusia",[3]; 48 mg QD n=21,2
same,"Treatment-related AE all grades, patients: Dyspepsia",[3]; 48 mg QD n=21,1
same,"Treatment-related AE all grades, patients: Fatigue",[3]; 48 mg QD n=21,8
same,"Treatment-related AE all grades, patients: Nausea",[3]; 48 mg QD n=21,7
same,"Treatment-related AE all grades, patients: Photopsia",[3]; 48 mg QD n=21,1
same,"Treatment-related AE all grades, patients: Photosensitivity",[3]; 48 mg QD n=21,2
same,"Treatment-related AE all grades, patients: Rash maculopapular",[3]; 48 mg QD n=21,3
same,"Treatment-related AE all grades, patients: Thrombocytopenia",[3]; 48 mg QD n=21,1
same,"Treatment-related AE all grades, patients: Visual symptoms",[3]; 48 mg QD n=21,12
same,"Treatment-related AE all grades, patients: Vomiting",[3]; 48 mg QD n=21,1
same,"Treatment-related AE all grades, patients: Decreased Appetite",[3]; 72mg QD n=6,1
same,"Treatment-related AE all grades, patients: Diarrhea",[3]; 72mg QD n=6,1
same,"Treatment-related AE all grades, patients: Dizziness",[3]; 72mg QD n=6,1
same,"Treatment-related AE all grades, patients: Dysgeusia",[3]; 72mg QD n=6,0
same,"Treatment-related AE all grades, patients: Fatigue",[3]; 72mg QD n=6,2
same,"Treatment-related AE all grades, patients: Nausea",[3]; 72mg QD n=6,3
same,"Treatment-related AE all grades, patients: Taste disorder",[3]; 72mg QD n=6,1
same,"Treatment-related AE all grades, patients: Thrombocytopenia",[3]; 72mg QD n=6,2
same,"Treatment-related AE all grades, patients: Visual symptoms",[3]; 72mg QD n=6,6
same,"Treatment-related AE all grades, patients: Weight loss & Abnormal WL",[3]; 72mg QD n=6,1
same,"Treatment-related AE all grades, patients: Blood creatinine Increased",[3]; 96mg QD n=31,3
same,"Treatment-related AE all grades, patients: Constipation",[3]; 96mg QD n=31,3
same,"Treatment-related AE all grades, patients: Decreased Appetite",[3]; 96mg QD n=31,10
same,"Treatment-related AE all grades, patients: Diarrhea",[3]; 96mg QD n=31,5
same,"Treatment-related AE all grades, patients: Dizziness",[3]; 96mg QD n=31,3
same,"Treatment-related AE all grades, patients: Dysgeusia",[3]; 96mg QD n=31,10
same,"Treatment-related AE all grades, patients: Dyspepsia",[3]; 96mg QD n=31,2
same,"Treatment-related AE all grades, patients: Fatigue",[3]; 96mg QD n=31,13
same,"Treatment-related AE all grades, patients: Nasal congestion",[3]; 96mg QD n=31,3
same,"Treatment-related AE all grades, patients: Nausea",[3]; 96mg QD n=31,17
same,"Treatment-related AE all grades, patients: Photopsia",[3]; 96mg QD n=31,3
same,"Treatment-related AE all grades, patients: Photosensitivity",[3]; 96mg QD n=31,3
same,"Treatment-related AE all grades, patients: Rash",[3]; 96mg QD n=31,3
same,"Treatment-related AE all grades, patients: Rash maculopapular",[3]; 96mg QD n=31,1
same,"Treatment-related AE all grades, patients: Taste disorder",[3]; 96mg QD n=31,3
same,"Treatment-related AE all grades, patients: Thrombocytopenia",[3]; 96mg QD n=31,6
same,"Treatment-related AE all grades, patients: Vision blurred",[3]; 96mg QD n=31,2
same,"Treatment-related AE all grades, patients: Visual symptoms",[3]; 96mg QD n=31,17
same,"Treatment-related AE all grades, patients: Vomiting",[3]; 96mg QD n=31,3
same,"Treatment-related AE all grades, patients: Weight loss & Abnormal WL",[3]; 96mg QD n=31,3
same,Dose-limiting toxicity,"[3]; 96 mg/day dose level, Grade 3 nausea, cycle 1",One patient
same,"Treatment-related AE all grades, patients: Decreased Appetite",[3]; 120mg QD N=4,3
same,"Treatment-related AE all grades, patients: Dysgeusia",[3]; 120mg QD N=4,1
same,"Treatment-related AE all grades, patients: Fatigue",[3]; 120mg QD N=4,3
same,"Treatment-related AE all grades, patients: Nausea",[3]; 120mg QD N=4,3
same,"Treatment-related AE all grades, patients: Vision blurred",[3]; 120mg QD N=4,1
same,"Treatment-related AE all grades, patients: Visual symptoms",[3]; 120mg QD N=4,4
same,"Treatment-related AE all grades, patients: Vomiting",[3]; 120mg QD N=4,1
same,"Treatment-related AE all grades, patients: Weight loss & Abnormal WL",[3]; 120mg QD N=4,1
same,Patients requiring dose reduction and/or discontinuation,[3]; 120 mg/day,75%
same,"Treatment-related AE all grades, patients: Decreased Appetite",[3]; 144mg QD N=3,2
same,"Treatment-related AE all grades, patients: Dysgeusia",[3]; 144mg QD N=3,3
same,"Treatment-related AE all grades, patients: Fatigue",[3]; 144mg QD N=3,1
same,"Treatment-related AE all grades, patients: Nausea",[3]; 144mg QD N=3,2
same,"Treatment-related AE all grades, patients: Rash maculopapular",[3]; 144mg QD N=3,1
same,"Treatment-related AE all grades, patients: Thrombocytopenia",[3]; 144mg QD N=3,1
same,"Treatment-related AE all grades, patients: Visual symptoms",[3]; 144mg QD N=3,2
same,"Treatment-related AE all grades, patients: Weight loss & Abnormal WL",[3]; 144mg QD N=3,2
same,Patients requiring dose reduction and/or discontinuation,[3]; 144 mg/day,100%
same,"Treatment-related AE all grades, patients: Blood creatinine Increased",[3]; 6Dmg QD n=6,2
same,"Treatment-related AE all grades, patients: Decreased Appetite",[3]; 6Dmg QD n=6,2
same,"Treatment-related AE all grades, patients: Dysgeusia",[3]; 6Dmg QD n=6,0
same,"Treatment-related AE all grades, patients: Fatigue",[3]; 6Dmg QD n=6,1
same,"Treatment-related AE all grades, patients: Nausea",[3]; 6Dmg QD n=6,2
same,"Treatment-related AE all grades, patients: Taste disorder",[3]; 6Dmg QD n=6,1
same,"Treatment-related AE all grades, patients: Thrombocytopenia",[3]; 6Dmg QD n=6,1
same,"Treatment-related AE all grades, patients: Visual symptoms",[3]; 6Dmg QD n=6,4
same,"Treatment-related AE all grades, patients: Blood creatinine Increased",[3]; TOTAL n=75,5 (6.7) n (%)
same,"Treatment-related AE all grades, patients: Constipation",[3]; TOTAL n=75,4 (5.3) n (%)
same,"Treatment-related AE all grades, patients: Decreased Appetite",[3]; TOTAL n=75,20 (26.7) n (%)
same,"Treatment-related AE all grades, patients: Diarrhea",[3]; TOTAL n=75,6(8) n (%)
same,"Treatment-related AE all grades, patients: Dizziness",[3]; TOTAL n=75,4 (5.3) n (%)
same,"Treatment-related AE all grades, patients: Dysgeusia",[3]; TOTAL n=75,16 (21.3) n (%)
same,"Treatment-related AE all grades, patients: Dyspepsia",[3]; TOTAL n=75,3(4) n (%)
same,"Treatment-related AE all grades, patients: Fatigue",[3]; TOTAL n=75,29 (38.7) n (%)
same,"Treatment-related AE all grades, patients: Nasal congestion",[3]; TOTAL n=75,3(4) n (%)
same,"Treatment-related AE all grades, patients: Nausea",[3]; TOTAL n=75,34 (45.3) n (%)
same,"Treatment-related AE all grades, patients: Photopsia",[3]; TOTAL n=75,4 (5.3) n (%)
same,"Treatment-related AE all grades, patients: Photosensitivity",[3]; TOTAL n=75,5 (6.7) n (%)
same,"Treatment-related AE all grades, patients: Rash",[3]; TOTAL n=75,3(4) n (%)
same,"Treatment-related AE all grades, patients: Rash maculopapular",[3]; TOTAL n=75,5 (6.7) n (%)
same,"Treatment-related AE all grades, patients: Taste disorder",[3]; TOTAL n=75,5 (6.7) n (%)
same,"Treatment-related AE all grades, patients: Thrombocytopenia",[3]; TOTAL n=75,11 (14.7) n (%)
same,"Treatment-related AE all grades, patients: Vision blurred",[3]; TOTAL n=75,3(4) n (%)
same,"Treatment-related AE all grades, patients: Visual symptoms",[3]; TOTAL n=75,48 (64) n (%)
same,"Treatment-related AE all grades, patients: Vomiting",[3]; TOTAL n=75,5 (6.7) n (%)
same,"Treatment-related AE all grades, patients: Weight loss & Abnormal WL",[3]; TOTAL n=75,8(10.7) n (%)
same,Maximum tolerated dose,[3]; ZEN-3694 36 to 144 mg daily with enzalutamide 160 mg daily,without reaching an MTD; also recorded: not reached
same,Patients requiring dose reduction and/or treatment discontinuation due to adverse events,"[3]; all dose levels, 24/75",32%
same,Patients with Grade ≥ 3 treatment-related adverse event,"[3]; all dose levels, n=75, with enzalutamide",18.7%
same,Patients requiring dose reduction and/or discontinuation,[3]; doses from 36 mg – 96 mg/day,10%−35%
same,Recommended phase 2 dose,[3]; in combination with enzalutamide,96 mg/day
same,Grade ≥ 3 nausea,"[3]; n=75, with enzalutamide",4%
same,Patients discontinued for adverse event,[3]; nine patients,12%
C[C@]12CC[C@H](O)CC1=CC[C@@H]1[C@@H]2CC[C@]2(C)C(c3cccnc3)=CC[C@@H]12 [abiraterone],"Median PFS, second line",mCRPC,1.7 months
CNC(=O)c1ccc(N2C(=S)N(c3ccc(C#N)c(C(F)(F)F)c3)C(=O)C2(C)C)cc1F [enzalutamide],Impact of ZEN-3694 on concentration,[4],no significant impact
same,"Median PFS, second line",mCRPC,3.5 months
